Experiments:
[1] = Inhibition of pig GSK-3 by radiometric protein kinase assay; design: species or system Sus scrofa
Procedure, shortened: (§1)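 Native affinity-purified porcine GSK-3 in the radiometric assay: 40 μM GS-1 peptide, 15 μM γ-33P-ATP, pH 7.5 Tris/MgCl2/EGTA/DTT/heparin/BSA buffer, 30 min at 30 °C, P81 filter binding and scintillation counting. IC50 from dose-response curves with triplicate points; top concentration 10 or 100 μM.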

[2] = Inhibition of Plasmodium falciparum recombinant GSK-3 by radiometric protein kinase assay
Procedure, shortened: (§2)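 His6-tagged recombinant GSK-3 expressed in E. coli (TOP10/pBAD-Thio-TOPO for P. falciparum and T. gondii, arabinose-induced; BL21(DE3)-pRARE2/pET15 for C. parvum, IPTG at 15 °C), Ni-NTA purified. Assayed with 40 μM GS-1 phosphopeptide, 15 μM γ-33P-ATP in pH 7.5 Tris buffer with MgCl2, EGTA, DTT, heparin, BSA; 30 min, 30 °C; P81 paper, phosphoric acid washes, scintillation counting. DMSO controls; dose-response IC50, triplicate points.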

Plasmodium falciparum [3] = assay: Antiplasmodial activity against Plasmodium falciparum after 72 hrs by luciferase reporter gene assay; format: functional, organism-based; conditions: 48 h
Procedure, shortened: (§3)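 NF54:LUC P. falciparum erythrocytic stages (luciferase under hrp2 promoter) at 3% parasitemia, 25% hematocrit; compounds in RPMI-1640 with 1% DMSO, triplicate wells; untreated, DMSO-only and non-luciferase NF54 blank wells. […] Bright-Glo lysis, luminescence read.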

Plasmodium falciparum [4] = assay: Antiplasmodial activity against Plasmodium falciparum at 15 uM after 72 hrs by luciferase reporter gene assay; format: functional; procedure, shortened: as §3
[5] = Inhibition of Cryptosporidium parvum recombinant His6-tagged GSK-3 expressed in Escherichia coli using GS-1 peptide as substrate after 30 mins by scintillation counting analysis in presence of gamma-33P-ATP; procedure, shortened: as §2
[6] = Inhibition of Plasmodium knowlesi recombinant His6-tagged GSK-3 expressed in Escherichia coli using GS-1 peptide as substrate after 30 mins by scintillation counting analysis in presence of gamma-33P-ATP
Procedure, shortened: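 P. knowlesi GSK3 gene in pBAD-Thio-TOPO, expressed in E. coli TOP10 (ampicillin, 37 °C, 0.02% arabinose for 4 h), Ni-NTA purified. Radiometric assay: 40 μM GS-1 peptide in buffer A pH 7.5 (MgCl2, EGTA, DTT, heparin, BSA) with 15 μM γ-33P-ATP, 30 min at 30 °C. P81 filter binding, scintillation counting. IC50 from triplicate dose-response curves.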

[7] = Inhibition of Leishmania donovani GSK-3
[8] = target: Glycogen synthase kinase-3 beta (Homo sapiens, UniProt P49841); assay: Inhibition of human Nt-GST-tagged GSK-3beta
Glycogen synthase kinase-3 beta, sequence (P49841 whole entry, canonical isoform): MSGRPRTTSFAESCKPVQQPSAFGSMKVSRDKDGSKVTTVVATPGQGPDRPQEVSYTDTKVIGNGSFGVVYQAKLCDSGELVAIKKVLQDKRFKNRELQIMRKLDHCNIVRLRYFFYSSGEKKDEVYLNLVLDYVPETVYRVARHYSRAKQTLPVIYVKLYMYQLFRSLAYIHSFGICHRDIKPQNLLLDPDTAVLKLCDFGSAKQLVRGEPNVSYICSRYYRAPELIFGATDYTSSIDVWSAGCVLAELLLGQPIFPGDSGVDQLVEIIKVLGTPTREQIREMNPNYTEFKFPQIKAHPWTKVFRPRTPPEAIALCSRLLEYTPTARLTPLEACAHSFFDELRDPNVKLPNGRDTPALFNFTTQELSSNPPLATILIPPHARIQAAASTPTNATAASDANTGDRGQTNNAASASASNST
Procedure, shortened: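 Recombinant human GSK-3 isoform assayed radiometrically: 40 μM GS-1 peptide in buffer A pH 7.5 with 15 μM γ-33P-ATP, 30 min at 30 °C. Read-out by P81 filter binding and scintillation. IC50 from triplicate dose-response curves; top inhibitor concentration 10, 25 or 100 μM.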

[9] = Inhibition of Plasmodium falciparum recombinant His6-tagged GSK-3 expressed in Escherichia coli using GS-1 peptide as substrate after 30 mins by scintillation counting analysis in presence of gamma-33P-ATP; procedure, shortened: as §2
[10] = Inhibition of Toxoplasma gondii recombinant His6-tagged GSK-3 expressed in Escherichia coli using GS-1 peptide as substrate after 30 mins by scintillation counting analysis in presence of gamma-33P-ATP; format: cell-free; procedure, shortened: as §2
[11] = Inhibition of Trypanosoma cruzi GSK-3
[12] = Inhibition of Trypanosoma brucei GSK-3
[13] = target: Glycogen synthase kinase-3 (Sus scrofa, UniProt B2LUN4+I6LNT8); assay: Inhibition of pig GSK-3alpha/beta; procedure, shortened: as §1
[14] = in the assay text read “48 hrs” for “72 hrs”

Row | SMILES | IC50 [1] | IC50 [2] | other results
1 | N#Cc1sc2nc(N)c(C#N)c(-c3ccccc3Br)c2c1N | 1.3 µM | 0.8 µM | –
2 | N#Cc1sc2nc(N)c(C#N)c(-c3ccccc3I)c2c1N | > 10 µM | > 10 µM | –
3 | COc1ccc(C(=O)c2sc3nc(N)c(C#N)c(-c4ccccc4OC)c3c2N)cc1 | > 10 µM | > 10 µM | –
4 | N#Cc1sc2nc(N)c(C#N)c(-c3ccccc3Cl)c2c1N | 0.4 µM | 0.13 µM | –
5 | COc1ccc(C(=O)c2sc3nc(N)c(C#N)c(-c4ccccc4I)c3c2N)cc1 | > 10 µM | 1.7 µM | –
6 | CCOc1ccccc1-c1c(C#N)c(N)nc2sc(C(=O)c3ccc(Cl)cc3)c(N)c12 | > 10 µM | > 10 µM | –
7 | COc1ccccc1-c1c(C#N)c(N)nc2sc(C(=O)c3ccc(C)cc3)c(N)c12 | > 10 µM | > 10 µM | –
8 | CCOc1ccccc1-c1c(C#N)c(N)nc2sc(C#N)c(N)c12 | > 10 µM | > 10 µM | –
9 | N#Cc1c(N)nc2sc(C(=O)c3cccc(Cl)c3)c(N)c2c1-c1cccs1 | > 10 µM | > 10 µM | –
10 | COc1ccccc1-c1c(C#N)c(N)nc2sc(C#N)c(N)c12 | > 10 µM | > 10 µM | –
11 | N#Cc1c(N)nc2sc(C(=O)c3ccc(Cl)c(Cl)c3)c(N)c2c1-c1ccccc1Cl | > 10 µM | 2.7 µM | EC50 (Plasmodium falciparum [3]; [14]): 3.7 µM; inhibition at 15 µM (Plasmodium falciparum [4]): 100%
12 | COc1ccccc1-c1c(C#N)c(N)nc2sc(C(=O)c3ccc(C(F)(F)F)cc3)c(N)c12 | > 10 µM | > 10 µM | –
13 | COc1ccccc1-c1c(C#N)c(N)nc2sc(C(=O)c3ccc(C#N)cc3)c(N)c12 | > 10 µM | > 10 µM | –
14 | N#Cc1c(N)nc2sc(C(=O)c3ccc(Cl)cc3)c(N)c2c1-c1ccccc1I | – | – | IC50 [5]: > 100 µM; IC50 [6]: 15.5 µM; IC50 [7]: 80 µM; IC50 [8]: > 100 µM; IC50 [9]: 1.61 µM; IC50 [10]: > 100 µM; IC50 [11]: > 100 µM; IC50 [12]: > 100 µM; IC50 [13]: > 100 µM
15 | N#Cc1sc2nc(N)c(C#N)c(-c3cccs3)c2c1N | 2.3 µM | 0.18 µM | –
16 | Nc1c(C(=O)c2ccccc2)sc2nc3c(c(-c4ccccc4I)c12)CCCC3 | > 10 µM | > 10 µM | –
17 | N#Cc1c(N)nc2sc(C(=O)Nc3ccc(Cl)cc3)c(N)c2c1-c1ccccc1Cl | > 10 µM | > 10 µM | –
18 | N#Cc1c(N)nc2sc(C(=O)c3ccc(C(F)(F)F)cc3)c(N)c2c1-c1ccccc1I | > 10 µM | > 10 µM | –
19 | N#Cc1c(N)nc2sc(C(=O)Nc3ccc(Cl)cc3)c(N)c2c1-c1ccccc1I | > 10 µM | > 10 µM | –
20 | COc1ccccc1-c1c(C#N)c(N)nc2sc(C(=O)c3ccc(Cl)cc3)c(N)c12 | > 10 µM | > 10 µM | –
21 | Cc1ccccc1-c1c(C#N)c(N)nc2sc(C#N)c(N)c12 | 2 µM | 0.51 µM | –
22 | N#Cc1c(N)nc2sc(C(=O)c3cccc(C(F)(F)F)c3)c(N)c2c1-c1ccccc1Cl | > 10 µM | 2.2 µM | EC50 (Plasmodium falciparum [3]; [14]): 5.6 µM; inhibition at 15 µM (Plasmodium falciparum [4]): 100%
23 | N#Cc1c(N)nc2sc(C(=O)c3ccc(Cl)c(Cl)c3)c(N)c2c1-c1ccccc1I | > 100 µM | 70 µM | –
24 | Nc1c(C(=O)c2ccc(Cl)cc2)sc2nc3c(c(-c4ccccc4I)c12)CCCC3 | > 10 µM | > 10 µM | –
25 | N#Cc1sc2nc(N)c(C#N)c(-c3c[nH]c4ccccc34)c2c1N | 3.5 µM | 1.6 µM | –

Second part, led by results:

Row | IC50 [1] | IC50 [2] | SMILES | other results
26 | > 10 µM | 8.5 µM | COc1ccccc1-c1c(C#N)c(N)nc2sc(C(=O)c3cccc(Cl)c3)c(N)c12 | –
27 | > 10 µM | 3.2 µM | Cc1ccc(C(=O)c2sc3nc(N)c(C#N)c(-c4ccccc4I)c3c2N)cc1 | –
28 | > 10 µM | > 10 µM | N#Cc1c(N)nc2sc(C(=O)c3ccccc3Cl)c(N)c2c1-c1ccccc1I | –
29 | > 10 µM | > 10 µM | COc1ccccc1-c1c(C#N)c(N)nc2sc(C(=O)c3ccccc3Cl)c(N)c12 | –
30 | > 100 µM | 10 µM | N#Cc1c(N)nc2sc(C(=O)c3cccc(Cl)c3)c(N)c2c1-c1ccccc1F | –
31 | > 10 µM | 0.91 µM | N#Cc1c(N)nc2sc(C(=O)c3cccc(Br)c3)c(N)c2c1-c1ccccc1Cl | EC50 (Plasmodium falciparum [3]; in the assay text read “after 48 hrs” for “after 72 hrs”): 7.5 µM; inhibition at 15 µM (Plasmodium falciparum [4]): 100%
32 | > 10 µM | > 10 µM | N#Cc1c(N)nc2sc(C(=O)Nc3ccc(Cl)cc3)c(N)c2c1-c1ccccc1Br | –
33 | > 10 µM | 3.8 µM | N#Cc1c(N)nc2sc(C(=O)c3ccc(Cl)c(Cl)c3)c(N)c2c1-c1ccccc1Br | –
34 | > 100 µM | > 100 µM | N#Cc1c(N)nc2sc(C(=O)c3ccc(Cl)cc3)c(N)c2c1-c1ccccc1Br | –
35 | > 100 µM | > 100 µM | N#Cc1c(N)nc2sc(C(=O)c3ccc(Cl)cc3)c(N)c2c1-c1ccccc1 | –
36 | > 10 µM | 1.7 µM | COc1cccc(C(=O)c2sc3nc(N)c(C#N)c(-c4ccccc4Cl)c3c2N)c1 | inhibition at 15 µM (Plasmodium falciparum [4]): 63.5%
37 | > 10 µM | 0.91 µM | N#Cc1c(N)nc2sc(C(=O)c3cccc(Cl)c3)c(N)c2c1-c1ccccc1I | IC50 [5]: > 100 µM; IC50 [6]: 2.75 µM; IC50 [7]: 70 µM; IC50 [9]: 0.91 µM; inhibition at 15 µM (Plasmodium falciparum [4]): 65.4%; IC50 [10]: > 100 µM; IC50 [11]: > 100 µM; IC50 [12]: > 100 µM; IC50 [13]: > 100 µM
38 | > 100 µM | > 100 µM | N#Cc1c(N)nc2sc(C(=O)c3cccc(F)c3)c(N)c2c1-c1ccccc1Cl | –
39 | > 10 µM | 2.4 µM | N#Cc1c(N)nc2sc(C(=O)c3ccccc3)c(N)c2c1-c1ccccc1I | –
40 | > 10 µM | 0.61 µM | N#Cc1c(N)nc2sc(C(=O)c3cccc(Cl)c3)c(N)c2c1-c1ccccc1Br | IC50 [5]: > 100 µM; IC50 [6]: 1.45 µM; IC50 [7]: 44 µM; IC50 [9]: 0.61 µM; inhibition at 15 µM (Plasmodium falciparum [4]): 77.1%; IC50 [10]: > 100 µM; IC50 [11]: > 100 µM; IC50 [12]: > 100 µM; IC50 [13]: > 100 µM
41 | > 10 µM | 0.5 µM | N#Cc1cccc(C(=O)c2sc3nc(N)c(C#N)c(-c4ccccc4Cl)c3c2N)c1 | IC50 [5]: > 100 µM; IC50 [6]: 6.5 µM; IC50 [7]: 100 µM; IC50 [9]: 0.5 µM; inhibition at 15 µM (Plasmodium falciparum [4]): 30.3%; IC50 [10]: > 100 µM; IC50 [11]: > 100 µM; IC50 [12]: > 100 µM; IC50 [13]: > 100 µM
42 | > 10 µM | 1.1 µM | N#Cc1c(N)nc2sc(C(=O)c3ccccc3)c(N)c2c1-c1ccccc1Br | –
